Experimental data collected from several papers.
Target: Voltage-gated inwardly rectifying potassium channel KCNH2 (KCNH2, Homo sapiens, UniProt Q12809)

SMILES	test	system	setting	measurement	value
NC/C(=C\F)COc1cccc(Cn2c(=S)[nH]c(=O)c3[nH]cnc32)c1	ion current, inhibitor	–	10 µM	inhibition	3.8%
Cn1cc2c(C(=O)O)ccc(NS(=O)(=O)c3ccc(OCC4CCC4)c(Cl)c3)c2n1	ion current	–	–	IC50	> 10 µM
CN1C[C@H](COc2nccc3c(NCc4ccco4)cc(Cl)nc23)OC1=O	ion current, inhibitor	HEK293	30 µM	inhibition	37.1%
CC(C)(C)c1sc2ncnc(Oc3c(F)cccc3OC(F)(F)F)c2c1-c1ccc(Cl)cc1	ligand displacement, radioligand	–	10 µM	inhibition	> 50%
CCOC(=O)C1=C(CN2CCC[C@@H]2C(=O)Nc2ccc(B(O)O)cc2)NC(c2nccs2)=N[C@H]1c1ccc(F)cc1Br	ion current, inhibitor, patch clamp	HEK293	1 µM, pH 7.4	inhibition	14.6%
CC(=O)N1CCC(C(=O)N2CCN3C(=O)c4cc(-c5ccccc5)ccc4NC(=O)C3C2)CC1 (stereo not drawn)	ion current, inhibitor, patch clamp	HEK293	10 µM	inhibition	4%
COC1=CC(c2ccc[nH]2)=N/C1=C\c1[nH]c(Cc2ccc(OC(F)(F)F)cc2)cc1Cc1ccc(OC(F)(F)F)cc1	ion current, inhibitor, patch clamp	–	50 µM	inhibition	26.6%
COc1cc(N)c(Cl)cc1C(=O)NC1CCN(CCCOc2ccc(F)cc2)CC1OC (stereo not drawn)	ion current, inhibitor, patch clamp	HEK293	100 pM, pH 7.4	inhibition	3.11%
CCCN1CCCC[C@H]1C(=O)Nc1c(C)cccc1C	ion current, inhibitor, patch clamp	–	100 µM	inhibition	82.3%
